pEC50: −log10 of the molar value.
How the values were obtained:
DAT = DAT (Rattus norvegicus, UniProt P23977); test: Inhibition of [3H]dopamine reuptake at DAT in rat caudate synaptosomes; assay type: biochemical; conditions: for pEC50: read-out: EC50, DAT uptake inhibition; for efficacy as inhibitor of reuptake at DAT: dose-response, Figure 1A
[1] = system: intracranial self-stimulation (medial forebrain bundle); test: Intracranial self-stimulation; assay type: in vivo, rat; conditions: rats, i.p.
[2] = system: intracranial self-stimulation (medial forebrain bundle); conditions: rats; racemate, earlier report ref 15; cited from earlier work
NET = NET (Rattus norvegicus, UniProt Q63380); test: Inhibition of [3H]norepinephrine reuptake at NET in rat brain synaptosomes; assay type: biochemical; conditions: for efficacy as inhibitor of reuptake at NET: dose-response, Figure 1B
SERT = SERT (Rattus norvegicus, UniProt P31652); test: Inhibition of [3H]serotonin reuptake at SERT in rat brain synaptosomes; assay type: biochemical; conditions: 5 nM [3H]serotonin, data not shown
Outline: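 Synaptosomes prepared from rat whole brain minus caudate and cerebellum after CO2 euthanasia. Uptake began by adding tissue suspension to Krebs-phosphate buffer, pH 7.4, containing 0.05 mM pargyline, BSA, ascorbic acid, test compound and 5 nM [3H]serotonin. Unlabeled blockers of competing transporters were included. The assay ended by rapid vacuum filtration through GF/B filters, and retained radioactivity was measured by scintillation counting.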

[3] = ratio of reuptake inhibition potencies

DAT, sequence (P23977 whole entry): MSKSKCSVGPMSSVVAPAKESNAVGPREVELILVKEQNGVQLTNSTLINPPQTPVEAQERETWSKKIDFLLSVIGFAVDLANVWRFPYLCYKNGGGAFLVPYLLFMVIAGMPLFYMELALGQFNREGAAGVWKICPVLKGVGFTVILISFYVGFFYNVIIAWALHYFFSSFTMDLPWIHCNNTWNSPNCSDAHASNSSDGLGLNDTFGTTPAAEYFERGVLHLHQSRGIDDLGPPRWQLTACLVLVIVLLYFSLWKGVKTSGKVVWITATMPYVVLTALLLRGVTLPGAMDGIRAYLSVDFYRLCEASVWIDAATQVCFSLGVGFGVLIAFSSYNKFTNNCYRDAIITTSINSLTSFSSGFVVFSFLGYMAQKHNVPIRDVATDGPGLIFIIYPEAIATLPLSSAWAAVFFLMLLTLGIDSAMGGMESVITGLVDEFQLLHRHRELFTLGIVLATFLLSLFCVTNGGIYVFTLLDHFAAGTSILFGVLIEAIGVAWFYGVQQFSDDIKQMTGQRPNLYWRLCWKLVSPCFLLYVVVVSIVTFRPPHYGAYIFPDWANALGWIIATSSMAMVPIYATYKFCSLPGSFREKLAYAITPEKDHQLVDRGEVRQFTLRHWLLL
NET, sequence (Q63380 1-617): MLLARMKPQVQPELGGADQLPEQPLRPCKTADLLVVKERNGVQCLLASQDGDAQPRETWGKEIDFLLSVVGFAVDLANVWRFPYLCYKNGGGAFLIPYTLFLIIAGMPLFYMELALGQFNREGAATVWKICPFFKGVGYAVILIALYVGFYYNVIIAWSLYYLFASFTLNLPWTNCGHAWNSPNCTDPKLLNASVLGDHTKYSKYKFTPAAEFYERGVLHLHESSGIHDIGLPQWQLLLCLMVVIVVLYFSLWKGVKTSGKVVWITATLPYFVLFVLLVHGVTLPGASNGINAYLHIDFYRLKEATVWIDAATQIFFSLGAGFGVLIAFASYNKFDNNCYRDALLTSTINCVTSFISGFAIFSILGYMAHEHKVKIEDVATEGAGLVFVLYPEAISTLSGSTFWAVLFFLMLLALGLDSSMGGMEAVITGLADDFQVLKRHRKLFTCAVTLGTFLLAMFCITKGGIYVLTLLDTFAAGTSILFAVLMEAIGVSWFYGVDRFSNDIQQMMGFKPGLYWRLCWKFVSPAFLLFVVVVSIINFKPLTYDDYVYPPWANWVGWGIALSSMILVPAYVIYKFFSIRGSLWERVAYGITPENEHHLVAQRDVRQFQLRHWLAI
SERT, sequence (P31652 whole entry): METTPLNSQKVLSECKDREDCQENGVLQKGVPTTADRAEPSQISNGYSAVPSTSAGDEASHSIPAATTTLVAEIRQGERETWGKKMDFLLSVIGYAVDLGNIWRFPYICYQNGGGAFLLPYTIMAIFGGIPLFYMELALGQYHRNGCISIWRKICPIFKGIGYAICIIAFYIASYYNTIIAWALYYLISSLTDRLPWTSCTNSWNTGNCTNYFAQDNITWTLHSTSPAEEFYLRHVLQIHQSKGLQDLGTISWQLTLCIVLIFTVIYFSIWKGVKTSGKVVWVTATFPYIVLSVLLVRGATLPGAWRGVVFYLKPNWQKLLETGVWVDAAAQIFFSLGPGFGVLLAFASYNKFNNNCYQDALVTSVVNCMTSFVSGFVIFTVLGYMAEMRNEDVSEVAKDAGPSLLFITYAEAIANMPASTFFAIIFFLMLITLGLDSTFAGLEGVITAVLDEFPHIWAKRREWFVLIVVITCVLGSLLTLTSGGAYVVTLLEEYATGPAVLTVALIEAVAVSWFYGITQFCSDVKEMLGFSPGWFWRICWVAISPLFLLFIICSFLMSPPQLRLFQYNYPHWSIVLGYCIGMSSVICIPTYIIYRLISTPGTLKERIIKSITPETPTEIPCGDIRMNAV

| Compound | pEC50 (DAT) | dose without effect on ICSS relative to the lowest effective dose of S(+)MDPV ([1]; up to 10 mg/kg) [fold] | doses producing significant facilitation of ICSS [2] [mg/kg] | efficacy as inhibitor of reuptake at DAT (DAT) | efficacy as inhibitor of reuptake at NET (NET) | concentration up to which reuptake of [3H]serotonin at SERT was not inhibited (SERT) [µM] | fold more potent as reuptake inhibitor than R(−)MDPV at DAT (DAT; [3]) | fold more potent than cocaine at DAT (DAT; [3]) [fold] | potency relative to the racemate at DAT (DAT; reuptake inhibition) | effect on ICSS relative to vehicle, posthoc analysis ([1]; doses of 0.32 and 1.0 mg/kg, one-way ANOVA, Dunnett's posthoc) | effect on ICSS frequency–rate curve (%MCR) ([1]; S(+)MDPV 0.32 mg/kg, R(−)MDPV 3.2 mg/kg, Figure 2B,C) | fold more potent as reuptake inhibitor than R(−)MDPV at NET (NET; [3]) [fold] | fold more potent than cocaine at NET (NET; [3]) [fold] | potency relative to the racemate at NET (NET; reuptake inhibition) |
| --- | --- | --- | --- | --- | --- | --- | --- | --- | --- | --- | --- | --- | --- | --- |
| CCC[C@H](C(=O)c1ccc2c(c1)OCO2)N1CCCC1.Cl [R(−)MDPV (3R), R(−)-Methylendioxypyrovalerone Hydrochloride] | 6.42 | > 100 | – | – | – | – | – | – | – | – | – | – | – | – |
| CCCC(C(=O)c1ccc2c(c1)OCO2)N1CCCC1 (racemic) [(±)MDPV (3), methylenedioxypyrovalerone] | 8.31 | – | ≥ 0.32 | fully efficacious | fully efficacious | > 10 | – | – | – | – | – | – | – | – |
| CCC[C@@H](C(=O)c1ccc2c(c1)OCO2)N1CCCC1.Cl [S(+)MDPV (3S), S(+)-Methylendioxypyrovalerone Hydrochloride] | 8.67 | – | – | fully efficacious | fully efficacious | – | approximately 200 fold | 100 | approximately twice as potent | significantly facilitated ICSS | leftward shift in the ICSS frequency–rate curve | ~80 | 40 | approximately twice as potent |

Reference: article PMC5349769 (ACS chemical neuroscience, 2015)
